Key:
[1] = test system: J774.A1; test: Inhibition of TNFalpha production in mouse J774A.1 cells at 30 uM incubated for 6 hrs by sandwich immunoassay; format: functional; settings: J774.A1, 6 h
How it was run: (§1)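 In RAW 264.7 and J774A.1 macrophages, TNF-α and IL-1β were quantified. Single-point data are % inhibition at 30 µM; otherwise IC50 in µM. Values are from three separate experiments, each in triplicate.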

[2] = test system: RAW264.7; test: Inhibition of TNFalpha production in mouse RAW264.7 cells at 30 uM incubated for 6 hrs by sandwich immunoassay; format: functional; settings: RAW264.7, 6 h; how it was run: as §1
[3] = test system: RAW264.7; test: Inhibition of LPS-induced nitric oxide production in mouse RAW264.7 cells pre-incubated for 1 hr followed by LPS stimulation for 24 hrs by Griess reagent based assay; format: functional, cell-based
How it was run: (§2)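 RAW 264.7 and J774A.1 cells handled in parallel. Viability was read at 50 µM alongside the LPS-stimulated NO (Griess) assay. Values are from three independent experiments, each run in triplicate.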

[4] = Cytotoxicity against mouse RAW264.7 cells assessed as cell viability at 50 uM after 24 hrs by MTT assay; format: cell-based; settings: read-out: Activity; how it was run: as §2
[5] = test system: RAW264.7; test: Inhibition of IL-1beta production in mouse RAW264.7 cells at 30 uM incubated for 12 hrs by sandwich immunoassay; format: functional; settings: RAW264.7, 12 h; how it was run: as §1
[6] = test system: J774.A1; test: Inhibition of LPS-induced nitric oxide production in mouse J774A.1 cells pre-incubated for 1 hr followed by LPS stimulation for 24 hrs by Griess reagent based assay; format: functional, cell-based; how it was run: as §2
[7] = test system: J774.A1; test: Inhibition of IL-1beta production in mouse J774A.1 cells at 30 uM incubated for 12 hrs by sandwich immunoassay; format: functional; settings: J774.A1, 12 h; how it was run: as §1
[8] = Cytotoxicity against mouse J774A.1 cells assessed as cell viability at 50 uM after 24 hrs by MTT assay; format: cell-based, J774.A1; settings: read-out: Activity; how it was run: as §2
[9] = test system: Rattus norvegicus; test: Antiinflammatory activity in Sprague-Dawley rat assessed as inhibition of LPS-induced IL-1beta production at 150 umol/kg, po pre-administered at interval of 12 hrs followed by LPS-stimulation 6 hrs after final dose and measured 2 hrs post LPS challenge by ELISA method; format: functional
[10] = test system: Rattus norvegicus; test: Antiinflammatory activity in Sprague-Dawley rat assessed as inhibition of carrageenan-induced paw edema at 150 umol/kg, po administered 1 hr before carrageenan injection and measured 5 hrs post carrageenan challenge
[11] = test system: RAW264.7; test: Inhibition of TNFalpha production in mouse RAW264.7 cells incubated for 6 hrs by sandwich immunoassay; format: functional, cell-based; settings: RAW264.7, 6 h; how it was run: as §1
[12] = test system: Rattus norvegicus; test: Antiinflammatory activity in Sprague-Dawley rat assessed as inhibition of carrageenan-induced paw edema at 150 umol/kg, po administered 1 hr before carrageenan injection and measured 3 hrs post carrageenan challenge
[13] = test system: J774.A1; test: Inhibition of TNFalpha production in mouse J774A.1 cells incubated for 6 hrs by sandwich immunoassay; format: functional, cell-based; settings: J774.A1, 6 h; how it was run: as §1
[14] = test system: Rattus norvegicus; test: Antiinflammatory activity in Sprague-Dawley rat assessed as inhibition of LPS-induced TNFalpha production at 150 umol/kg, po pre-administered at interval of 12 hrs followed by LPS-stimulation 2 hrs after final dose and measured 2 hrs post LPS challenge by ELISA method; format: functional
[15] = test system: RAW264.7; test: Inhibition of IL-1beta production in mouse RAW264.7 cells incubated for 12 hrs by sandwich immunoassay; format: functional, cell-based; settings: RAW264.7, 12 h; how it was run: as §1
[16] = test system: J774.A1; test: Inhibition of IL-1beta production in mouse J774A.1 cells incubated for 12 hrs by sandwich immunoassay; format: functional, cell-based; settings: J774.A1, 12 h; how it was run: as §1

CCOc1ccccc1C1CC(=O)c2ccccc2O1 (centres undefined)
inhibition at 30 µM [1]: 38.8%
inhibition at 30 µM [2]: 38.5%
IC50 [3]: 38.5 µM
viability at 24 h, 50 µM [4]: 82.6%
inhibition at 30 µM [5]: 29.6%
IC50 [6]: 38.8 µM
inhibition at 30 µM [7]: 27.7%
viability at 24 h, 50 µM [8]: 92.7%

CCCCCOc1ccccc1C1CC(=O)c2ccccc2O1 (centres undefined)
inhibition at 30 µM [1]: 39.3%
inhibition at 30 µM [2]: 39.2%
IC50 [3]: 39.2 µM
viability at 24 h, 50 µM [4]: 90.3%
inhibition at 30 µM [5]: 41.3%
IC50 [6]: 39.3 µM
inhibition at 30 µM [7]: 40.1%
viability at 24 h, 50 µM [8]: 92.1%

O=C1CC(c2ccccc2OCc2ccc(F)cc2)Oc2ccccc21 (centres undefined)
inhibition in vivo at 150 µmol/kg [9]: 43.6%
inhibition at 30 µM [1]: 94.1%
inhibition at 30 µM [2]: 92.7%
IC50 [3]: 28.2 µM
inhibition in vivo at 150 µmol/kg [10]: 50.5%
IC50 [11]: 17.7 µM
inhibition in vivo at 150 µmol/kg [12]: 18.2%
viability at 24 h, 50 µM [4]: 95.2%
inhibition at 30 µM [5]: 45.2%
IC50 [6]: 25.5 µM
IC50 [13]: 18.2 µM
inhibition in vivo at 150 µmol/kg [14]: 55.4%
inhibition at 30 µM [7]: 42.1%
viability at 24 h, 50 µM [8]: 91.1%

CC(C)CCOc1ccccc1C1CC(=O)c2ccccc2O1 (centres undefined)
inhibition at 30 µM [1]: 42.6%
inhibition at 30 µM [2]: 39.2%
IC50 [3]: 39.2 µM
viability at 24 h, 50 µM [4]: 81.6%
inhibition at 30 µM [5]: 47.6%
IC50 [6]: 42.6 µM
inhibition at 30 µM [7]: 43.6%
viability at 24 h, 50 µM [8]: 88.6%

O=C1CC(c2ccccc2OCc2ccccc2)Oc2ccccc21 (centres undefined)
inhibition in vivo at 150 µmol/kg [9]: 28.4%
inhibition at 30 µM [1]: 83.1%
inhibition at 30 µM [2]: 86.1%
IC50 [3]: 18.9 µM
inhibition in vivo at 150 µmol/kg [10]: 35.7%
IC50 [11]: 20.1 µM
IC50 [15]: 25.2 µM
inhibition in vivo at 150 µmol/kg [12]: 9.8%
viability at 24 h, 50 µM [4]: 91.2%
IC50 [16]: 24.5 µM
inhibition at 30 µM [5]: 93.2%
IC50 [6]: 23.2 µM
IC50 [13]: 22.4 µM
inhibition in vivo at 150 µmol/kg [14]: 32.1%
inhibition at 30 µM [7]: 91.5%
viability at 24 h, 50 µM [8]: 96.5%

C=CCOc1ccccc1C1CC(=O)c2ccccc2O1 (centres undefined)
inhibition at 30 µM [1]: 38.6%
inhibition at 30 µM [2]: 47.8%
IC50 [3]: 37.8 µM
viability at 24 h, 50 µM [4]: 89.3%
inhibition at 30 µM [5]: 49.3%
IC50 [6]: 38.6 µM
inhibition at 30 µM [7]: 47%
viability at 24 h, 50 µM [8]: 84%

CC(C)c1ccc(COc2ccccc2C2CC(=O)c3ccccc3O2)cc1 (centres undefined)
inhibition in vivo at 150 µmol/kg [9]: 24.6%
inhibition at 30 µM [1]: 78.6%
inhibition at 30 µM [2]: 80.6%
IC50 [3]: 27.1 µM
inhibition in vivo at 150 µmol/kg [10]: 32.3%
IC50 [11]: 23.7 µM
IC50 [15]: 25.1 µM
inhibition in vivo at 150 µmol/kg [12]: 18%
viability at 24 h, 50 µM [4]: 92.5%
IC50 [16]: 23.1 µM
inhibition at 30 µM [5]: 91.5%
IC50 [6]: 28.6 µM
IC50 [13]: 23.2 µM
inhibition in vivo at 150 µmol/kg [14]: 30.3%
inhibition at 30 µM [7]: 91.7%
viability at 24 h, 50 µM [8]: 99.7%

COCOc1ccccc1C1CC(=O)c2ccccc2O1 (centres undefined)
inhibition at 30 µM [1]: 45.2%
inhibition at 30 µM [2]: 48.6%
IC50 [3]: 32.6 µM
viability at 24 h, 50 µM [4]: 92.2%
inhibition at 30 µM [5]: 35.2%
IC50 [6]: 35.2 µM
inhibition at 30 µM [7]: 33.3%
viability at 24 h, 50 µM [8]: 99.4%

COc1ccccc1C1CC(=O)c2ccccc2O1 (centres undefined)
inhibition at 30 µM [1]: 34.5%
inhibition at 30 µM [2]: 37.3%
IC50 [3]: 47.3 µM
viability at 24 h, 50 µM [4]: 84.3%
inhibition at 30 µM [5]: 37.3%
IC50 [6]: 44.5 µM
inhibition at 30 µM [7]: 38.3%
viability at 24 h, 50 µM [8]: 89.3%

C[C@@H]1C[C@H]2[C@@H]3CCC4=CC(=O)C=C[C@]4(C)[C@@]3(F)[C@@H](O)C[C@]2(C)[C@@]1(O)C(=O)CO [DEXAMETHASONE]
inhibition in vivo at 150 µmol/kg [9]: 62.5%
IC50 [11]: 0.04 µM
IC50 [16]: 22 µM
IC50 [13]: 0.4 µM
inhibition in vivo at 150 µmol/kg [14]: 73.4%

CC(C)COc1ccccc1C1CC(=O)c2ccccc2O1 (centres undefined)
inhibition at 30 µM [1]: 33.2%
inhibition at 30 µM [2]: 36.7%
IC50 [3]: 36.7 µM
viability at 24 h, 50 µM [4]: 83.3%
inhibition at 30 µM [5]: 30.4%
IC50 [6]: 33.2 µM
inhibition at 30 µM [7]: 33.5%
viability at 24 h, 50 µM [8]: 84.5%

CC(C)Cc1ccc(C(C)C(=O)O)cc1 (centres undefined) [IBUPROFEN]
inhibition in vivo at 150 µmol/kg [10]: 41.4%
inhibition in vivo at 150 µmol/kg [12]: 30.5%

CCCOc1ccccc1C1CC(=O)c2ccccc2O1 (centres undefined)
inhibition at 30 µM [1]: 44.6%
inhibition at 30 µM [2]: 46%
IC50 [3]: 46 µM
viability at 24 h, 50 µM [4]: 91.7%
inhibition at 30 µM [5]: 45.7%
IC50 [6]: 44.6 µM
inhibition at 30 µM [7]: 43.6%
viability at 24 h, 50 µM [8]: 93.6%

CCCCOc1ccccc1C1CC(=O)c2ccccc2O1 (centres undefined)
inhibition at 30 µM [1]: 47.7%
inhibition at 30 µM [2]: 48.7%
IC50 [3]: 48.7 µM
viability at 24 h, 50 µM [4]: 78.3%
inhibition at 30 µM [5]: 19.3%
IC50 [6]: 47.7 µM
inhibition at 30 µM [7]: 42.5%
viability at 24 h, 50 µM [8]: 95.5%

O=C1CC(c2ccccc2OCc2cccc(F)c2)Oc2ccccc21 (centres undefined)
inhibition in vivo at 150 µmol/kg [9]: 39.2%
inhibition at 30 µM [1]: 96.2%
inhibition at 30 µM [2]: 91.6%
IC50 [3]: 15.6 µM
inhibition in vivo at 150 µmol/kg [10]: 39.5%
IC50 [11]: 19.8 µM
IC50 [15]: 27.4 µM
inhibition in vivo at 150 µmol/kg [12]: 5.2%
viability at 24 h, 50 µM [4]: 90.3%
IC50 [16]: 30.2 µM
inhibition at 30 µM [5]: 93.3%
IC50 [6]: 13.2 µM
IC50 [13]: 20.1 µM
inhibition in vivo at 150 µmol/kg [14]: 49.6%
inhibition at 30 µM [7]: 92.7%
viability at 24 h, 50 µM [8]: 92.7%

CC(C)=CCOc1ccccc1C1CC(=O)c2ccccc2O1 (centres undefined)
inhibition at 30 µM [1]: 31.7%
inhibition at 30 µM [2]: 41.7%
IC50 [3]: 32.7 µM
viability at 24 h, 50 µM [4]: 94.8%
inhibition at 30 µM [5]: 41.8%
IC50 [6]: 34.3 µM
inhibition at 30 µM [7]: 40.3%
viability at 24 h, 50 µM [8]: 92.3%
